The values below come from ChEMBL document CHEMBL1130108, “Synthesis of nonhydrolyzable analogues of thiazole-4-carboxamide and benzamide adenine dinucleotide containing fluorine atom at the C2' of adenine nucleoside: induction of K562 differentiation and inosine monophosphate dehydrogenase inhibitory activity” (J Med Chem, 1997).

Where “and” joins values, the source holds several entries; their conditions need not be identical. Identical values can stand only once.

In experiment [1] the target is Inosine-5'-monophosphate dehydrogenase 2 (Homo sapiens, UniProt P12268). The experiment in a line: The compound was assayed to determine the inhibitory activity against human Inosine-5'-monophosphate dehydrogenase 2.
Experiment [2] relates to K562. The experiment in a line: The ability to induce differentiation in K562 cells was estimated by determining the fraction of benzidine positive cells converted following incubation with the compound. It counts as functional, Homo sapiens. Put shortly:
(§1)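 K562 erythroleukemia cells incubated with analogue; differentiation scored as fraction of benzidine-positive cells; percent benzidine-positive cells normalized by dividing by the analogue concentration applied.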

Experiment [3] concerns K562. The experiment in a line: The concentration used to induce differentiation in K562 cells. The settings on record: Homo sapiens. It counts as functional, cell-based. In a few lines:
as §1

Experiment [4] deals with K562. The experiment in a line: Antiproliferative activity against K562 erythroid leukemic cells was determined. It counts as functional, cell-based. Particulars: Homo sapiens; call rule not given here.
The nature of experiment [5]: Percentage of benzidine positive cells is divided by the concentration used. The arrangement: unit not given here. It counts as functional. In a few lines:
as §1

The subject of experiment [6] is K562. Kind of experiment: The concentration used. It counts as functional, cell-based. Particulars: Homo sapiens. In a few lines:
as §1

For experiment [7], the system named is K562. The experiment in a line: Antiproliferative activity against K562 erythroid leukemic cells was determined; NE=no effect. It counts as functional, cell-based, Homo sapiens.

As a reminder, the IC50 is the concentration needed to halve the response being measured. As to `NC(=O)c1csc([C@@H]2O[C@H](COP(=O)(O)OP(=O)(O)OC[C@@H]3O[C@H](n4cnc5c(N)ncnc54)[C@@H](O)[C@H]3F)[C@@H](O)[C@H]2O)n1`, the results for the IC50 (in experiment [1]; in the experiment on K562 [4]) were 0.7 µM and 3.2 µM, respectively. The Positive cells in the experiment on K562 [2] was 26%. Besides, the Concentration in the experiment on K562 [3] was 2.5 µM; in experiment [5] it was 10.4.
On to `NC(=O)c1cccc([C@@H]2O[C@H](COP(=O)(O)CP(=O)(O)OC[C@@H]3O[C@H](n4cnc5c(N)ncnc54)[C@@H](O)[C@H]3O)[C@@H](O)[C@H]2O)c1`, for which the values for the IC50 (in experiment [1]; in the experiment on K562 [4]) were 0.8 µM and 68 µM, respectively. Further, the Concentration in the experiment on K562 [3] is 15 µM; in the experiment on K562 [6], 60 µM; in experiment [5], 0.6 and 0.8.
Consider `NC(=O)c1cccc([C@@H]2O[C@H](COP(=O)(O)CP(=O)(O)OC[C@@H]3O[C@H](n4cnc5c(N)ncnc54)[C@H](F)[C@H]3O)[C@@H](O)[C@H]2O)c1`, for which the IC50 is 175 µM in experiment [1] and “Not Active” in the experiment with K562 [7]. The Positive cells with K562 [2] is reported as 9%. Further, the Concentration in the experiment with K562 [3] was 75 µM; in experiment [5], 0.1.
In the case of `NC(=O)c1csc([C@@H]2O[C@H](COP(=O)(O)C(F)(F)P(=O)(O)OC[C@@H]3O[C@H](n4cnc5c(N)ncnc54)[C@@H](O)[C@H]3O)[C@@H](O)[C@H]2O)n1`, the figures for the IC50 (in experiment [1]; in the experiment on K562 [4]) were 0.3 µM and 11 µM, respectively. Also, the Positive cells in the experiment with K562 [2] is listed as 48%. The values for the Concentration (with K562 [3]; in experiment [5]) were 14 µM and 3.4, respectively.
Turning to `NC(=O)c1csc([C@@H]2O[C@H](COP(=O)(O)CP(=O)(O)OC[C@@H]3O[C@H](n4cnc5c(N)ncnc54)[C@@H](O)[C@H]3O)[C@@H](O)[C@H]2O)n1`, the IC50 in experiment [1] came out at 0.11 µM; in the experiment with K562 [4] it was 18 µM. Also, in the experiment with K562 [2], the Positive cells is recorded as 35%. For the same compound, the Concentration in the experiment with K562 [3] is 14.3 µM.
In the case of `NC(=O)c1csc([C@H]2O[C@@H](COP(=O)(O)OP(=O)(O)OC[C@H]3O[C@@H](n4cnc5c(N)ncnc54)[C@H](O)[C@@H]3O)[C@H](O)[C@@H]2O)n1`, the Positive cells in the experiment with K562 [2] is listed as 70%. Moreover, in the experiment with K562 [3], the Concentration stood at 15 µM. The same compound registered an IC50 in the experiment on K562 [4] of 3.7 µM.
As to `NC(=O)c1csc([C@@H]2O[C@H](COP(=O)(O)OP(=O)(O)OC[C@@H]3O[C@H](n4cnc5c(N)ncnc54)[C@@H](F)[C@H]3O)[C@@H](O)[C@H]2O)n1`, the IC50 is 2.6 µM in experiment [1] and 3.8 µM in the experiment with K562 [4]. Further, the Positive cells in the experiment with K562 [2] is reported as 56%. The Concentration with K562 [3] was 13 µM; in experiment [5], 10.4.
As to `NC(=O)c1csc([C@@H]2O[C@H](COP(=O)(O)C(F)(F)P(=O)(O)OC[C@@H]3O[C@H](n4cnc5c(N)ncnc54)[C@H](F)[C@H]3O)[C@@H](O)[C@H]2O)n1`, the half-inhibitory concentration (IC50) came to 0.8 µM in experiment [1] and 13 µM in the experiment with K562 [4]. Further, the Positive cells in the experiment on K562 [2] is 40%. The Concentration in the experiment on K562 [3] is 13 µM; in experiment [5], 3.1.
Turning to `NC(=O)c1csc([C@@H]2O[C@H](COP(=O)(O)CP(=O)(O)OC[C@@H]3O[C@H](n4cnc5c(N)ncnc54)[C@H](F)[C@H]3O)[C@@H](O)[C@H]2O)n1`, the IC50 turned out to be 6 µM in experiment [1] and 70 µM in the experiment with K562 [4]. Moreover, in the experiment on K562 [2], the Positive cells was 9.5%. In addition, the Concentration in the experiment with K562 [3] was 14 µM; in experiment [5] it was 0.7.
With `NC(=O)c1csc([C@@H]2O[C@H](CO)[C@@H](O)[C@H]2O)n1` [TIAZOFURIN], in the experiment on K562 [2], the Positive cells was 80%. In the experiment with K562 [3], this compound showed a Concentration of 15 µM. The compound further yielded an IC50 in the experiment with K562 [4] of 3 µM.
